Calls of active or inactive are those of the source. The calls are words filed in the database; no cut-off is given here.
Experiments:
[1] = biological target: T1, 5-hydroxytryptamine receptor 6 (Homo sapiens, UniProt P50406); test: Displacement of [3H]-LSD from human 5HT6R expressed in HEK293 cell membranes after 1 hr by microbeta counting method
Method in brief: (§1)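 HEK293 (5-HT1A, 5-HT6, 5-HT7b, D2L) or CHO-K1 (5-HT2A) membranes, all Tris–HCl with 4 mM MgCl2 plus receptor-specific EDTA/pargyline/ascorbate (D2L adds NaCl, KCl, CaCl2). Nonspecific binding: 10 μM 5-HT (5-HT1A, 5-HT7), chlorpromazine (5-HT2A), methiothepine (5-HT6), haloperidol (D2L). Triplicate, 7–8 concentrations (10⁻¹¹–10⁻⁴ M), filtration; Ki via Cheng–Prusoff, mean of three experiments. Incubation 1 h 37 °C; 5-HT1A 1 h and 5-HT2A 1.5 h, room temperature.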

[2] = biological target: T1, 5-hydroxytryptamine receptor 6; test: Antagonist activity at 5HT6R (unknown origin) transfected in NG108-15 cells co-transfected with CAMYEL assessed as reduction in cAMP levels after 5 mins by Coelanterazine H-based BRET assay; type: functional, cell-based
[3] = biological target: T2, 5-hydroxytryptamine receptor 1A (Homo sapiens, UniProt P08908); test: Displacement of [3H]-8-OH-DPAT from human 5HT1AR expressed in HEK293 cell membranes after 1 hr by microbeta counting method
T2 sequence (P08908 whole entry): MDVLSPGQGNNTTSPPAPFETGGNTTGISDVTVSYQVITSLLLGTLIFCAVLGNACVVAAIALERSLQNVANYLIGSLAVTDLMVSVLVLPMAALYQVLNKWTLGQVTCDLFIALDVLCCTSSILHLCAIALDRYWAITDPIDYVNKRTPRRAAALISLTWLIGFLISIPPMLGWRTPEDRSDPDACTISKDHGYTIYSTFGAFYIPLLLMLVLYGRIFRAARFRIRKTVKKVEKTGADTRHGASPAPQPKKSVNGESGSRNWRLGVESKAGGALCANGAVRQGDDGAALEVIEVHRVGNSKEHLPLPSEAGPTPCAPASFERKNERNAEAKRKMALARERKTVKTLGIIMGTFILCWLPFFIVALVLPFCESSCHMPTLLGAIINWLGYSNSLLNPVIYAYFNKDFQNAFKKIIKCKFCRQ
Method in brief: as §1, with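 “experiments.” for “experiments. Incubation 1 h 37 °C; 5-HT1A 1 h and 5-HT2A 1.5 h, room temperature.”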

[4] = biological target: 5-hydroxytryptamine receptor 2A (Homo sapiens, UniProt P28223); test: Displacement of [3H]-Ketanserin from human 5HT2AR expressed in CHO-K1 cell membranes after 1.5 hrs by microbeta counting method
Chain of 5-hydroxytryptamine receptor 2A (P28223 whole entry): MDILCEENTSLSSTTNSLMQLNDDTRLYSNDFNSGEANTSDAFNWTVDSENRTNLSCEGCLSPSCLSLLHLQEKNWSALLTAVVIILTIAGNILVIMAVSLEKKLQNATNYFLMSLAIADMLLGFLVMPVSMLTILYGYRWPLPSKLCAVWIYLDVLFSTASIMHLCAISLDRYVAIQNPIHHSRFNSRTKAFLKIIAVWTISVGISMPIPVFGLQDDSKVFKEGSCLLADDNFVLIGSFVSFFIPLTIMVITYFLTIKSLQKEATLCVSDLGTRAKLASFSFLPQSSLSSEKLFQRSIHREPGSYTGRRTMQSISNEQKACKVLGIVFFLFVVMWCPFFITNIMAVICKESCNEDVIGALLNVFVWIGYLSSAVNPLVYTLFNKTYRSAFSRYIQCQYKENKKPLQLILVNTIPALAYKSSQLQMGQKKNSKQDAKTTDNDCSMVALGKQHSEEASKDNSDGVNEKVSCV
Method in brief: as §1, with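 “experiments.” for “experiments. Incubation 1 h 37 °C; 5-HT1A 1 h and 5-HT2A 1.5 h, room temperature.”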

[5] = biological target: 5-hydroxytryptamine receptor 7 (Homo sapiens, UniProt P34969); test: Displacement of [3H]-5-CT from human 5HT7BR expressed in HEK293 cell membranes after 1 hr by microbeta counting method; method in brief: as §1
Chain of 5-hydroxytryptamine receptor 7 (P34969 whole entry): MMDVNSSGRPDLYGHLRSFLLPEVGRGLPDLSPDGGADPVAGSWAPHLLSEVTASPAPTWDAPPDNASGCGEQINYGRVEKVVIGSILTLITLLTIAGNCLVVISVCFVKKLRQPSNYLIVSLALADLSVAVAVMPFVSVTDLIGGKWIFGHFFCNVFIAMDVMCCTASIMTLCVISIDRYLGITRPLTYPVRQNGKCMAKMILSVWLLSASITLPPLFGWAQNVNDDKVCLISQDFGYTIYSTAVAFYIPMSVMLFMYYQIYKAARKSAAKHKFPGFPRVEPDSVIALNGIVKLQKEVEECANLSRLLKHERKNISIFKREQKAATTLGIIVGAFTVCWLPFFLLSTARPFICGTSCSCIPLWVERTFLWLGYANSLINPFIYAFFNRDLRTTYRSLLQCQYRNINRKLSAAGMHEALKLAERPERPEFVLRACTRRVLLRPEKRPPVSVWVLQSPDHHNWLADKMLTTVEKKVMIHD

[6] = biological target: D(2) dopamine receptor (Homo sapiens, UniProt P14416); test: Displacement of [3H]-Raclopride from human dopamine D2L receptor expressed in HEK293 cell membranes after 1 hr by microbeta counting method; method in brief: as §1
Chain of D(2) dopamine receptor (P14416 whole entry): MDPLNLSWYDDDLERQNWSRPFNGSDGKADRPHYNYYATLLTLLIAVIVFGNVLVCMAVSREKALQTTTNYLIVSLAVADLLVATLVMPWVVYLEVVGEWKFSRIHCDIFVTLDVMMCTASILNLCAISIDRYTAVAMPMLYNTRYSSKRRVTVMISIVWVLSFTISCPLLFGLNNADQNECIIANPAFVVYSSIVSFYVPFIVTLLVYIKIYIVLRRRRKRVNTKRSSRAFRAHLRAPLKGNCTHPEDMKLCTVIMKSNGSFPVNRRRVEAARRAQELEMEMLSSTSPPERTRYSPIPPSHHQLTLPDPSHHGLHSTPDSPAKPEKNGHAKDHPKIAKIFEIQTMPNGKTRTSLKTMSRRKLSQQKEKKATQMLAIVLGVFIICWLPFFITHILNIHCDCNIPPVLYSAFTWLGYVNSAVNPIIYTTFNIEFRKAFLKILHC

[7] = tested on: Rattus norvegicus; test: Reversal of PCP-induced cognitive impairment in Sprague-Dawley rat assessed as reduction in time spent exploring novel object over familiar object at 0.3 to 1 mg/kg, po administered 120 mins before familiarization phase measured for 3 mins post familiarization phase by novel object recognition assay; type: functional, organism-based
Method in brief: (§2)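 Male Sprague–Dawley rats, habituated to the arena 5 min 24 h before testing. PCP (5 mg/kg i.p., 45 min) or scopolamine (1.25 mg/kg i.p., 30 min) given before familiarization trial T1; test compound or donepezil given p.o. 120 min before T1. T1 and T2 each last 3 min, separated by an inter-trial interval. DI = (EB−EA)/(EA+EB) from T2 exploration time; 8–10 rats/group; ANOVA with Newman–Keuls.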

[8] = tested on: Rattus norvegicus; test: Reversal of SCOP-induced cognitive impairment in Sprague-Dawley rat assessed as reduction in time spent exploring novel object over familiar object at 0.3 mg/kg, po administered 120 mins before familiarization phase measured for 3 mins post familiarization phase by novel object recognition assay; type: functional, organism-based
[9] = tested on: Rattus norvegicus; test: Reversal of SCOP-induced cognitive impairment in Sprague-Dawley rat assessed as reduction in time spent exploring novel object over familiar object at 1 mg/kg, po administered 120 mins before familiarization phase measured for 3 mins post familiarization phase by novel object recognition assay; type: functional, organism-based; method in brief: as §2
[10] = biological target: T1, 5-hydroxytryptamine receptor 6; test: Binding affinity to 5HT6R (unknown origin)

T1 sequence (P50406 whole entry): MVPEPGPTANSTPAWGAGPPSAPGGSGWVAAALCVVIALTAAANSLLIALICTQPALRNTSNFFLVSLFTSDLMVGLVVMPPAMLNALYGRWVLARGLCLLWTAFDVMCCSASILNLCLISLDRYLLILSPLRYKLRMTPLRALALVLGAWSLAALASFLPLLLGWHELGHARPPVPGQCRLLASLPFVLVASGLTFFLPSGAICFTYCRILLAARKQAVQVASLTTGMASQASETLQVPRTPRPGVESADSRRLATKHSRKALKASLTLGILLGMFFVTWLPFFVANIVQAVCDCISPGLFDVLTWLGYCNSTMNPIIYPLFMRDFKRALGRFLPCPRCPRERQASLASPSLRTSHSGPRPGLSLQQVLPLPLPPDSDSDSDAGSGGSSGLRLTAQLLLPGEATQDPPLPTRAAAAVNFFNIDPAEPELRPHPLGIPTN

SMILES	Ki [1]	further results
Clc1cccc(Cn2c(-c3cccs3)nc3c(N4CCNCC4)ccnc32)c1	165 nM	
c1ccc(Cn2cnc3c(N4CCNCC4)nccc32)cc1	450 nM	
O=S(=O)(c1ccccc1)c1cnc2c(N3CCNCC3)cccc2c1 [INTEPIRDINE]		Ki [5]: 14.2 µM; Ki [6]: 0.997 µM; Activity [7]: Active
CCC(CC)c1nc2c(N3CCNCC3)ccnc2n1Cc1ccccc1Cl	108 nM	
COc1cccc(Cn2c(CC(C)(C)C)nc3c(N4CCNCC4)ccnc32)c1	165 nM	
Fc1ccc(-c2nc3c(N4CCNCC4)ccnc3n2Cc2cccc(F)c2)cc1	162 nM	
CC(C)c1nc2c(N3CCNCC3)ccnc2n1Cc1ccc(Cl)cc1	107 nM	
Cc1nc2c(N3CCNCC3)ccnc2n1Cc1ccc(F)cc1	317 nM	
Cc1nc2c(N3CCNCC3)nccc2n1Cc1ccccc1	374 nM	
Cc1nc2c(N3CCNCC3)ccnc2n1Cc1ccccc1	101 nM	
Clc1cccc(CCn2cnc3c(N4CCNCC4)ccnc32)c1	1250 nM	
COc1cc2c(cc1OC)C(=O)C(CC1CCN(Cc3ccccc3)CC1)C2 (stereo not drawn)		Activity [8]: inactive; Activity [9]: Active
COc1cccc(Cn2c(C(C)C)nc3c(N4CCNCC4)ccnc32)c1	92 nM	
CCc1nc2c(N3CCNCC3)ccnc2n1Cc1ccc(F)c(F)c1	139 nM	
Cc1nc2c(N3CCNCC3)nccc2n1Cc1cccc(Cl)c1	254 nM	
Cc1nc2c(N3CCNCC3)ccnc2n1Cc1ccccc1Cl	829 nM	
c1ccc(Cn2cnc3c(N4CCNCC4)ccnc32)cc1	110 nM	
O=S(=O)(c1ccccc1)n1ncc2c(N3CCNCC3)nccc21		Ki [10]: 5 nM
CC(C)c1nc2c(N3CCNCC3)ccnc2n1Cc1cccc(Cl)c1		Ki [3]: 2280 nM; Ki [4]: 694 nM; Ki [5]: 7.14 µM; Ki [6]: 2.94 µM
Clc1cccc(Cn2cnc3c(N4CCNCC4)nccc32)c1	320 nM	
Cc1cccc(Cn2c(CC(C)(C)C)nc3c(N4CCNCC4)ccnc32)c1	142 nM	
Cc1nc2c(N3CCNCC3)ccnc2n1CCc1cccc(Cl)c1	312 nM	
COc1ccccc1Cn1c(C)nc2c(N3CCNCC3)ccnc21	337 nM	
CCc1nc2c(N3CCNCC3)ccnc2n1Cc1ccccc1Cl	177 nM	
CC(C)c1nc2c(N3CCNCC3)nccc2n1Cc1cccc(Cl)c1	126 nM	
Fc1cccc(CCn2cnc3c(N4CCNCC4)ccnc32)c1	1300 nM	
CC(C)c1nc2c(N3CCNCC3)ccnc2n1CCc1cccc(Cl)c1	80 nM	
NC(=O)NC[C@@H]1CCCc2cc(S(=O)(=O)c3cccc(F)c3)ccc21		Ki [10]: 0.2 nM

More lines, main results first:

Ki [1]	SMILES	further results
56 nM	CCc1nc2c(N3CCNCC3)ccnc2n1CCc1cccc(F)c1	
7 nM	CCc1nc2c(N3CCNCC3)ccnc2n1Cc1cccc(Cl)c1	IC50 [2]: 51.9 nM; Ki [3]: 1350 nM; Ki [4]: 449 nM; Ki [5]: 8.75 µM; Ki [6]: 6.1 µM
42 nM	CCc1nc2c(N3CCNCC3)ccnc2n1CCc1cccc(Cl)c1	
57 nM	CCc1nc2c(N3CCNCC3)ccnc2n1Cc1cc(F)ccc1F	
30 nM	CCC(CC)c1nc2c(N3CCNCC3)ccnc2n1Cc1cccc(Cl)c1	
26 nM	Cc1cccc(Cn2c(C)nc3c(N4CCNCC4)ccnc32)c1	
42 nM	CCC(CC)c1nc2c(N3CCNCC3)ccnc2n1Cc1cccc(C)c1	
61 nM	CC(C)c1nc2c(N3CCNCC3)ccnc2n1Cc1ccccc1F	
36 nM	CCc1nc2c(N3CCNCC3)ccnc2n1Cc1ccccc1	
62 nM	Cc1nc2c(N3CCNCC3)ccnc2n1Cc1cccc(C(F)(F)F)c1	
13 nM	CC(C)c1nc2c(N3CCNCC3)ccnc2n1Cc1cccc(F)c1	IC50 [2]: 69.5 nM; Ki [3]: 5930 nM; Ki [4]: 475 nM; Ki [5]: 11.9 µM; Ki [6]: 3.44 µM
80 nM	CC(C)c1nc2c(N3CCNCC3)ccnc2n1Cc1ccc(F)cc1	
33 nM	Clc1cccc(Cn2cnc3c(N4CCNCC4)ccnc32)c1	
21 nM	Cc1nc2c(N3CCNCC3)ccnc2n1Cc1cccc(Cl)c1	
